Screens deposited in PubChem BioAssay by PCMD.
Most compounds without a hit are left out; they make up all but 1% or so of the library.
FXIa inh 1536 = factor XIa (human) inhibition. AID 798. P03951. 220,000 tested, 0.14% active. inhibition, % at 5 µM. purified FXIa, Boc-Glu-Ala-Arg-AMC fluorogenic substrate;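 active = inhibition of at least 40%; inactive = inhibition below 40%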;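 note: fluorescence of freed AMC excited at 355 nm; 0% = enzyme without compound and 100% = no enzyme blank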
hK5 inh = inhibitors of human kallikrein 5; Q9Y337; recombinant hK5, fluorogenic AMC substrate cleavage; inhibition, % at 5 µM; 210,000 tested, 0.59% active; AID 873;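 active = inhibition of 40% or more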;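 note: 0% = enzyme controls without compound and 100% = no-enzyme blanks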
thrombin 1536 = blocks human thrombin protease activity | alpha-thrombin, Boc-VPR-AMC fluorogenic substrate cleavage | 220,000 tested, 0.26% active | inhibition, % at 5 µM;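 active = inhibition at or above 40%; inactive = inhibition below 40%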;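 note: 0% = enzyme with no compound and 100% = wells without enzyme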
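System: human alpha-thrombin protein; Compound dosing: one concentration per compound, 5 µM, with 0.2% DMSO; Timing: reaction at room temperature; Technique: AMC fluorescence, 355/460 nm; Controls: enzyme without compound as high, wells lacking enzyme as low.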
FXIIa inh 1536 = inhibitors of human coagulation factor XIIa | P00748 | 220,000 tested, 0.3% active | purified FXIIa, Boc-QGR-AMC fluorogenic substrate, 2 h | inhibition, % at 5 µM; in the data active = inhibition above about 40%;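 note: 0% = enzyme with no compound and 100% = blank without enzyme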
Target sequence (P00748 20-372 limits assumed): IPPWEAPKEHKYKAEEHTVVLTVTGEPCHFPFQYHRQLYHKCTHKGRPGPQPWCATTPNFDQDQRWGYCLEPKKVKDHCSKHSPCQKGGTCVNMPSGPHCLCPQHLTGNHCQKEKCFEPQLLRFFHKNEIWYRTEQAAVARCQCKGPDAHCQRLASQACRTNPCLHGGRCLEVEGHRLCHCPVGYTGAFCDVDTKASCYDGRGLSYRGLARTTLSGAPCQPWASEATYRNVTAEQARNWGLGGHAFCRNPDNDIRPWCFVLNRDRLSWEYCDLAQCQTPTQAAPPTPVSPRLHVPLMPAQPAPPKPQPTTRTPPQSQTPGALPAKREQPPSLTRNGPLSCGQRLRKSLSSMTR
Target sequence (P00748 373-615 limits assumed): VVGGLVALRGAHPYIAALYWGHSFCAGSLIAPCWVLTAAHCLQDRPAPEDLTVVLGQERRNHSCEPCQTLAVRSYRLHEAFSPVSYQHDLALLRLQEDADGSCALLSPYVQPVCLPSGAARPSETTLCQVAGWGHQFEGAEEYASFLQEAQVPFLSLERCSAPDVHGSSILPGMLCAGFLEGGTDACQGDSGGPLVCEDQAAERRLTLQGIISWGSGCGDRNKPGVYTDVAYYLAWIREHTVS
Active calls of the source: *; . = not tested or not shown.

SMILES	FXIa inh 1536	hK5 inh	thrombin 1536	FXIIa inh 1536
CCn1c(SCC(=O)NC(C)(C)C)nnc1-c1ccncc1	-1.1	-4.2	6.7	8.5
CCOc1ccc(-n2c(SCC(N)=O)nc3c([nH]c4ccccc43)c2=O)cc1	4.4	43.9*	16.1	8.1
O=C1OC(Nc2ccc(Cl)cn2)c2ccccc21 (stereo not given)	-6.5	1.7	-6.3	-2.3
CCN(CC)C(=S)Nc1ccc([N+](=O)[O-])cc1	8.8	-16.4	0.3	14.4
Cc1[nH]c(=O)[nH]c(=O)c1/C=N/NC(=O)[C@H](CC(C)C)NC(=O)OC(C)(C)C	-2.9	-20.0	1.6	7.2
CCOC(=O)Nc1sc(C)nc1-c1ccccc1	18.6	196.1*	13.1	10.2
CCn1nc(C)c(C2C(C#N)=C(N)OC3=C2C(=O)CC(C)(C)C3)c1C (stereo not given)	9.5	-5.9	-1.5	8.8
COC(=O)COc1ccc(-n2cnnn2)cc1	3.3	2.6	-2.9	4.6
Cc1ccc(Oc2ccc(-c3nnc(-c4ccccc4)o3)cc2[N+](=O)[O-])cc1C	1.6	-17.7	-8.3	2.4
CC(=O)c1c(C(C)=O)c(C)n(Cc2ccccc2)c1C	0.7	13.5	2.0	14.9
Cc1cccc(C(=O)N/N=C/c2ccc(OC3CSC3)cc2)c1	-7.8	-22.8	1.1	9.8
CN(NC1OC(=O)c2ccccc21)c1ncc(Cl)cc1C(F)(F)F (stereo not given)	15.9	35.2	13.6	107.0*
O=P(CCO)(c1ccccc1)c1ccccc1	-4.2	-3.5	-7.9	.
COC(=O)c1ccc(Cl)c(NC(=O)CSc2ncn[nH]2)c1	-9.8	-23.5	-10.1	-5.9
COc1cc(C(N)=O)cc(Cl)c1OC	20.0	33.8	2.2	46.6*
COC(=O)/C(=C\Nc1ccc(Cl)cc1Cl)NC(=O)c1ccc(OC)cc1	1.4	4.3	-0.3	14.3
O=C(CSc1nc2[nH]ncc2c(=O)[nH]1)N1CCCCC1	3.4	36.1	47.0*	14.7
Cc1cc(C)nc(NS(=O)(=O)c2ccc(NC(=O)C3CC(=O)N(c4ccccc4)C3)cc2)n1 (stereo not given)	12.4	59.5*	34.2	31.1
CSCCC(NS(=O)(=O)c1ccc(C)cc1)C(=O)NC1CCCCC1 (stereo not given)	1.2	-0.5	-1.3	10.0
CCCc1cc(=O)n2[nH]cnc2n1	18.0	-3.6	-0.7	21.6
Cc1sc(NC(=O)CSc2nnnn2C2CCCC2)c(C#N)c1C	20.1	-9.2	-9.9	44.0*
Oc1ccc(-c2nc3ccccc3s2)cc1	-7.1	-8.1	41.9*	-1.0
Cn1cc(-c2nnc(-c3ccccc3)o2)c2ccccc21	-11.4	86.8*	1.5	-15.0
CCOC(=O)N1CCC(N2C(=O)c3ccccc3C2Nc2ccc(S(=O)(=O)N3CCCCC3)cc2)CC1 (stereo not given)	-3.3	-7.8	-2.5	2.0
C=CCN(C(=O)CSC1=NC(=O)CN1C(C)=O)c1nc(C)c(-c2ccccc2)s1	1.1	4.3	-3.8	7.7
SMILES	FXIa inh 1536	hK5 inh	thrombin 1536	FXIIa inh 1536
Cc1nc2c(cnn2-c2ccc(Cl)cc2)c(=O)n1-c1ccc(N2CCC(C)CC2)cc1	13.8	53.8*	17.1	17.0
Cc1ccc(C2=Nc3ccc(Br)cc3C(c3ccncc3)=NN2)cc1	3.1	7.8	-5.8	11.4
CC(NC(=O)c1cnc2n(c1=O)CCS2)c1ccccc1 (stereo not given)	-5.1	41.5*	-1.9	5.4
O=C(Nc1cc(=O)[nH]c2ncnn12)c1ccco1	22.8	56.6*	23.4	41.6*
C=C1c2cc3c(cc2NC(=S)N1Cc1ccccc1)OCO3	-4.0	-5.9	-19.1	-3.7
O=C(Nc1ccc(F)cc1F)c1ccc(-n2cncn2)nc1	-2.8	-4.9	43.7*	5.6
Cc1ccc(S(=O)(=O)N2CCN(CC(=O)N/N=C\c3cccnc3)CC2)cc1	10.8	41.3*	10.6	6.3
COc1cccc(C(=O)N/N=C/c2ccc(OC3CSC3)cc2)c1	19.0	45.4*	24.8	24.8
Cc1nn2c(NCCCN(C)C)c3c(nc2c1-c1ccccc1)CCC3	3.4	56.2*	67.6*	3.3
Cc1cc(C)cc(NC(=O)c2ccc([N+](=O)[O-])o2)c1	69.6*	29.9	23.9	32.0
COc1ccc(Cl)cc1NC(=O)Nc1cn(C)nc1C	44.6*	56.7*	6.2	20.7
COc1ccc(C(=O)N/N=C/c2cc3ccccc3[nH]c2=O)cc1	51.5*	21.1	33.9	60.0*
O=C(NC1CCCc2ccccc21)C1CCN(S(=O)(=O)c2ccccc2F)CC1 (stereo not given)	5.8	28.2	29.2	87.8*
COc1ccc(-c2ccc(S(=O)(=O)n3nc(OC(=O)c4cccs4)cc3N)cc2)cc1	8.6	8.9	6.5	13.0
CC1=CC(=NOC(=O)c2cccc([N+](=O)[O-])c2)C=C(C)C1=O	4.4	-5.9	2.4	37.0
COc1ccc(S(=O)(=O)N2CCCCC2)cc1NC(=O)CN(C)C1CCCCC1	30.4	19.4	.	49.4*
O=C(c1ccc(N2CCCC2=O)cc1)N1CCN(c2ccccc2)CC1	-6.8	3.2	-2.8	15.9
Oc1ccc(-c2cccc(-c3ccc(O)cc3)n2)cc1	-8.6	46.7*	-5.7	-2.0
COc1ccccc1-n1cc([C@@H]2C[C@H]3CN(c4ccccc4)C(=O)[C@]34CCCN24)cn1	2.6	2.2	1.4	7.2
Cc1cc(=O)[nH]c(SCC(=O)NN(c2ccccc2)c2ccccc2)n1	0.7	-2.4	-2.6	4.9
Cn1cnnc1SCC(=O)Nc1ccc(OCc2ccccc2)cc1	-5.1	-3.3	1.0	1.5
Cc1nn2c(NCCCN(C)C)c3c(nc2c1-c1ccccc1)CCCC3	-10.2	-13.8	-4.6	-0.1
Cc1ccc(N(CC(O)CN2C(=O)NC(C)(C)C2=O)S(=O)(=O)c2ccc(C)cc2)cc1 (stereo not given)	34.4	31.2	12.0	49.2*
O=C(NCc1cccnc1)C(=O)C1C(=O)Nc2ccccc21 (stereo not given)	-2.4	40.9*	-3.4	1.7
N/C(=N\c1nc2ccccc2o1)NC(=O)c1ccccc1NC(=O)c1ccccc1	1.7	30.5	52.1*	7.0
SMILES	FXIa inh 1536	hK5 inh	thrombin 1536	FXIIa inh 1536
COc1ccc(/C=N/N=C2\SC(CC(=O)O)C(=O)N2c2ccccc2)c(OC)c1 (stereo not given)	-6.1	-11.6	-7.4	1.4
O=C1c2ccccc2C(=O)N1/N=C/c1ccc(O)c(O)c1O	23.3	44.9*	11.2	30.8
CCc1ccc(C(=O)COC(=O)CNC(=O)c2ccc(N3C(=O)c4ccccc4C3=O)cc2)cc1	3.7	43.7*	3.8	26.9
C=CCN1C(=O)C(C(C)CC)NC1=S (stereo not given)	35.8	87.7*	40.7*	23.4
COCCn1c(SCC(=O)Nc2sc(C)c(C)c2C#N)nnc1-c1ccc(OC)cc1	-12.2	128.1*	1.5	-6.1
COc1cc(C2SCC(=O)N2c2c(C)n(C)n(-c3ccccc3)c2=O)ccc1O (stereo not given)	42.9*	23.2	28.2	19.3
O=C(Nc1nnc(-c2ccccc2)s1)c1cc(S(=O)(=O)N2CCOCC2)c(Cl)cc1Cl	24.9	4.8	4.1	41.5*
COc1ccc(-c2cc(C(=O)c3c(N)n(C)c(=O)n(C)c3=O)c3ccccc3n2)cc1OC	39.1	20.2	9.9	42.0*
